Measurements collected from several papers.
Read-out: cell growth or viability

| Compound | cell line | test | setting | IC50 |
| --- | --- | --- | --- | --- |
| CC(C)C[C@H](NC(=O)OCc1ccccc1)C(=O)N[C@@H](CC(C)C)C(=O)N[C@@H](CC(C)C)C(=O)C(=O)Nc1cccc2cnccc12 | RPMI-8226 | MTS | 72 h | 133 nM |
| CCCCC/C=C\C/C=C\C/C=C\C/C=C\CCCC(=O)NCCO | ReNcell VM |  | 24 h | ~8000 nM |
| N[C@@H](Cc1ccc(N(CCCl)CCCl)cc1)C(=O)O | IOSE-144 | CCK-8 | 48 h | > 50000 nM |
| COc1cc(NC(=O)C(=O)[C@H](CC(C)C)NC(=O)[C@H](CC(C)C)NC(=O)[C@H](CC(C)C)NC(=O)c2ccc(-c3ccc(C(C)=O)cc3)o2)cc(OC)c1 | RPMI-8226 | MTS | 72 h | 36.1 nM |
| Cc1cc(N(CCO)CCO)ccc1C=O | ACHN |  |  | > 10 µg/mL |
| Cc1cccc(-n2ncc(Cl)c(Cl)c2=O)c1 | NCI-H2444 | resazurin | 96 h | 240 nM |
| CC(C)C[C@H](NC(=O)OCc1ccccc1)C(=O)N[C@@H](Cc1c[nH]c2ccccc12)C(=O)N[C@@H](CC(C)C)C(=O)C(=O)Nc1cccc(S(C)(=O)=O)c1 | RPMI-8226 | MTS | 72 h | 33.2 nM |
| C[C@H]1O[C@@H](O[C@H]2[C@@H](O)C[C@H](O[C@H]3[C@@H](O)C[C@H](O[C@H]4CC[C@@]5(C)[C@H](CC[C@@H]6[C@@H]5C[C@@H](O)[C@]5(C)[C@@H](C7=CC(=O)OC7)CC[C@]65O)C4)O[C@@H]3C)O[C@@H]2C)C[C@H](O)[C@@H]1O | ReNcell VM | imaging | 24 h | ~2020 nM |
| COc1ccc2[nH]cc(CCNc3nccc(Nc4cccc5c4ccn5C)n3)c2c1 | RPMI-8226 | fluorescence | 72 h | 12 nM |
| CC(=O)c1cccc(NC(=O)C(=O)[C@H](CC(C)C)NC(=O)[C@H](Cc2ccccc2)NC(=O)[C@H](CC(C)C)NC(=O)OCc2ccccc2)c1 | RPMI-8226 | MTS | 72 h | 163 nM |
| CCOP(=S)(OCC)Oc1nc(Cl)c(Cl)cc1Cl | ReNcell VM |  | 24 h | ~9900 nM |
| Cc1cc(N(CCO)CCO)ccc1C(=O)O | ACHN |  |  | > 10 µg/mL |
| C=C(C)[C@H]1Cc2c(ccc3c2O[C@@H]2COc4cc(OC)c(OC)cc4[C@@H]2C3=O)O1 | ReNcell VM |  | 24 h | 270 nM |
| O=C(O)CCCc1ccc(N(CCCl)CCCl)cc1 | IOSE-144 | CCK-8 | 48 h | 16500 nM |
